Measured values: ChEMBL document CHEMBL4033785, “Increased Potency and Selectivity for Group III Metabotropic Glutamate Receptor Agonists Binding at Dual sites” (J Med Chem, 2018)

Assays:
Homo sapiens [1] = species: Homo sapiens; assay: (§1) Selectivity ratio of EC50 for mGlu8 (unknown origin) expressed in HEK293 cells coexpressing chimeric Gq/i protein assessed as increase in intracellular calcium accumulation to EC50 for mGlu4 (unknown origin) expressed in HEK293 cells coexpressing chimeric Gq/i protein assessed as increase in intracellular calcium accumulation; type: cell-based
How it was run: (§2)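 Ratio of mGlu8 EC50 to mGlu4 EC50, both from the same functional assay. Both receptors were co-expressed in HEK293 cells with chimeric G-protein and EAAT3 and read by 3H-IP accumulation or by Fluo-4 Ca2+ release.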

[2] = molecular target: Metabotropic glutamate receptor 7 (Homo sapiens, UniProt Q14831); assay: Agonist activity at mGlu7 (unknown origin) expressed in HEK293 cells coexpressing chimeric Gq/i protein assessed as increase in intracellular calcium accumulation by Fluo-4 AM dye based fluorescence assay; type: functional, cell-based
Chain of Metabotropic glutamate receptor 7 (Q14831 whole entry): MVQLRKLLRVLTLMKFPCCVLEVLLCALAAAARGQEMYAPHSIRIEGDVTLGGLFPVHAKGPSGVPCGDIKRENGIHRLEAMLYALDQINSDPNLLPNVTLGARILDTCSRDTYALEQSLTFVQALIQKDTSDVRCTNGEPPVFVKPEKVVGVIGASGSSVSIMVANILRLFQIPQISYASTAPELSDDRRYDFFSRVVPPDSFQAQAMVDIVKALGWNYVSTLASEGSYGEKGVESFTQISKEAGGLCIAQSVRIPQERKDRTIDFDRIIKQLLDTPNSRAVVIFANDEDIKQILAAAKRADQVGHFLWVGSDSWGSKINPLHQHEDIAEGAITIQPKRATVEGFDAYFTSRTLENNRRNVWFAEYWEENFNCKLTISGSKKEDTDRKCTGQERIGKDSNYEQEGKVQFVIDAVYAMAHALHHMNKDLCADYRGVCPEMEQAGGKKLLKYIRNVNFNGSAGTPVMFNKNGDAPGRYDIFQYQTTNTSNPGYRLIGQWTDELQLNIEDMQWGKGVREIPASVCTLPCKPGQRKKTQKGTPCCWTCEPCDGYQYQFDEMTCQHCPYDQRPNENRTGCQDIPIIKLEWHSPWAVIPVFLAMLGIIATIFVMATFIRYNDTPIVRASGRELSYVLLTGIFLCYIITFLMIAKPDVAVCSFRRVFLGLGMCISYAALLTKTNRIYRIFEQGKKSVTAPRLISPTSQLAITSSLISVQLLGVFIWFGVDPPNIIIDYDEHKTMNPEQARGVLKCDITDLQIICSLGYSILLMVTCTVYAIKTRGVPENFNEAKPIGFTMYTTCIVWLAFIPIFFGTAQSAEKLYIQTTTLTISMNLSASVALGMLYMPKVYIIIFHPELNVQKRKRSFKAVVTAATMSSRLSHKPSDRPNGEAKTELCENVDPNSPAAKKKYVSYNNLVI

[3] = molecular target: Metabotropic glutamate receptor 4 (Homo sapiens, UniProt Q14833); assay: Agonist activity at mGlu4 (unknown origin) expressed in HEK293 cells coexpressing chimeric Gq/i protein assessed as increase in intracellular calcium accumulation by Fluo-4 AM dye based fluorescence assay; type: functional, cell-based
Chain of Metabotropic glutamate receptor 4 (Q14833 whole entry): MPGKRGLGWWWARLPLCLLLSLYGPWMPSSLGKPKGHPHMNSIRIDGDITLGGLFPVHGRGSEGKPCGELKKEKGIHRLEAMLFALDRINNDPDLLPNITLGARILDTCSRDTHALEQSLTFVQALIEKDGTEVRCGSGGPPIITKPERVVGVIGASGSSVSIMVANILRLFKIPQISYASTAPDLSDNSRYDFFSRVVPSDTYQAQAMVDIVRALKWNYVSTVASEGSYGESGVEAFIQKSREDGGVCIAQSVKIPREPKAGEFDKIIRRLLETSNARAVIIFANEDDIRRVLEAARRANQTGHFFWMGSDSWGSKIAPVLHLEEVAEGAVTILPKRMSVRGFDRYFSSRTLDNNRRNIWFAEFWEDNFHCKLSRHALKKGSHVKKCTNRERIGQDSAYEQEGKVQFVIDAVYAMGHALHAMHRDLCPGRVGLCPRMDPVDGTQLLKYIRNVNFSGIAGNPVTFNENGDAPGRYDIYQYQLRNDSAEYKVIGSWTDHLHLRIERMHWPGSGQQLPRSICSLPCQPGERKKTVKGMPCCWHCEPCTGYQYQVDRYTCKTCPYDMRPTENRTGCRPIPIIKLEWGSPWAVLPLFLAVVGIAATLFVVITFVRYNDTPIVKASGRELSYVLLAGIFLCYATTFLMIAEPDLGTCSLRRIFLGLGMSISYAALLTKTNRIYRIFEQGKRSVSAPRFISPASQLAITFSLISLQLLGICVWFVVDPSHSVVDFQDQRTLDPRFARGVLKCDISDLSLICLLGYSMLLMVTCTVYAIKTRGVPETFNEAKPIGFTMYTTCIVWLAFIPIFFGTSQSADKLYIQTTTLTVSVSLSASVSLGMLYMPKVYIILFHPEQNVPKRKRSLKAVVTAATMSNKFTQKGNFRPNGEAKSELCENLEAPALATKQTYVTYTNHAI

[4] = molecular target: T1, Metabotropic glutamate receptor 8 (Homo sapiens, UniProt O00222); assay: Agonist activity at mGlu8 (unknown origin) expressed in HEK293 cells coexpressing chimeric Gq/i protein assessed as increase in intracellular calcium accumulation by Fluo-4 AM dye based fluorescence assay; type: functional, cell-based
T1 sequence (O00222 whole entry): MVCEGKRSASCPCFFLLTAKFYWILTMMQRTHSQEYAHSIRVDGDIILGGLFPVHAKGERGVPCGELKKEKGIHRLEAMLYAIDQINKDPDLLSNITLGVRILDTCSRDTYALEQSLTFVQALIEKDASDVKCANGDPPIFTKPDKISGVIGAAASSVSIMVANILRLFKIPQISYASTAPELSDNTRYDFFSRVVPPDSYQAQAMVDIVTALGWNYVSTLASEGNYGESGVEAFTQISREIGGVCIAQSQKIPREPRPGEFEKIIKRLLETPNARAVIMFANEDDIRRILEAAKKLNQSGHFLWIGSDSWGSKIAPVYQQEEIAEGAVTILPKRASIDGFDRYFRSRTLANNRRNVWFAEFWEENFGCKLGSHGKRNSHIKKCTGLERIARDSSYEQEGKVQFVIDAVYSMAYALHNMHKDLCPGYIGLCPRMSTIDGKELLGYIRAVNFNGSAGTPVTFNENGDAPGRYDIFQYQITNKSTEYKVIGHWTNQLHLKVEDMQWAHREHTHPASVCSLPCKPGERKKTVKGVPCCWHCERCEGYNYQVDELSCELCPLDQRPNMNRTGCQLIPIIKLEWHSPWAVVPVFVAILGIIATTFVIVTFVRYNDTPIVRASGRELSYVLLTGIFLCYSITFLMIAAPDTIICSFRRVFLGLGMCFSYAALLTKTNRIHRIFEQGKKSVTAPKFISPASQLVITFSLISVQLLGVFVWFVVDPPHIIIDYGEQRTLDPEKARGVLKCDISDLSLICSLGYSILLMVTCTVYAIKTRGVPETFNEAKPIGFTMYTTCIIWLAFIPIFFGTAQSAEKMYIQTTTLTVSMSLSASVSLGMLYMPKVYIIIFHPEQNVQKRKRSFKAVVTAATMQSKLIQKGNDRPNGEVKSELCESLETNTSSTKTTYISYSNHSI

[5] = molecular target: Metabotropic glutamate receptor 6 (Homo sapiens, UniProt O15303); assay: Agonist activity at mGlu6 (unknown origin) expressed in HEK293 cells coexpressing chimeric Gq/i protein assessed as increase in intracellular calcium accumulation by Fluo-4 AM dye based fluorescence assay; type: functional, cell-based
Chain of Metabotropic glutamate receptor 6 (O15303 whole entry): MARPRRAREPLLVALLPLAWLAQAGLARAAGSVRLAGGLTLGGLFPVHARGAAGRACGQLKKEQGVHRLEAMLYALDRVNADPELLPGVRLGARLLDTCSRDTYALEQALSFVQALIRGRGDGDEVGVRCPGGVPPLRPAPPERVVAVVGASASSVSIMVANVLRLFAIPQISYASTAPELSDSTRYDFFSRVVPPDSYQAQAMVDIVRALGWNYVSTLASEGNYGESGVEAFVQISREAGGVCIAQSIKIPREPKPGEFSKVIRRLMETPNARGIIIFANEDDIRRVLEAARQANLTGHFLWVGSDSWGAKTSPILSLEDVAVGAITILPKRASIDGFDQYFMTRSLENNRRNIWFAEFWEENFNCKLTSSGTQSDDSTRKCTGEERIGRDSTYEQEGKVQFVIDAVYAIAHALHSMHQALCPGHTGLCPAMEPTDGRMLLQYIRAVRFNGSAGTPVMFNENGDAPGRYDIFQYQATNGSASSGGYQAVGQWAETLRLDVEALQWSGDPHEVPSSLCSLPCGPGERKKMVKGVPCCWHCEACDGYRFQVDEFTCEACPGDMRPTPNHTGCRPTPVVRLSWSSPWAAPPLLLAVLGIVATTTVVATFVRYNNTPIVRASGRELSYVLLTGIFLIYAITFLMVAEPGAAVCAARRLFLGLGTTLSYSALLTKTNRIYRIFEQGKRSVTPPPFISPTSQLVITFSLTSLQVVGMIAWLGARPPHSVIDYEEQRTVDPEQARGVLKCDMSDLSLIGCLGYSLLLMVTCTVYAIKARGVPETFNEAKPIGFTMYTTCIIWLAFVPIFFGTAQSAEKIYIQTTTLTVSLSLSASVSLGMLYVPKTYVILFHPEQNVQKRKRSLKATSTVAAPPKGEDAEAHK

[6] = molecular target: T1, Metabotropic glutamate receptor 8; assay: Agonist activity at mGlu8 (unknown origin) expressed in HEK293 cells coexpressing chimeric Gq/i protein assessed as [3H]inositol phosphate accumulation after 30 mins by scintillation and luminescence counting method; type: functional, cell-based
How it was run: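 Receptor transiently co-expressed in HEK293 cells (electroporation) with chimeric G-protein and glutamate transporter EAAT3. Cells labelled overnight with 3H-myoinositol, stimulated with agonist 30 min, lysed 1 h in cold 0.1 M formic acid. 3H-IP isolated on Dowex ion exchange and counted. IP expressed relative to IP plus membrane radioactivity. Points in triplicate; EC50 from Hill-equation fit.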

Homo sapiens [7] = species: Homo sapiens; assay: as §1, with “[3H]inositol phosphate” for “increase in intracellular calcium”; type: cell-based; how it was run: as §2

| EC50 [2] [µM] | EC50 [3] [µM] | EC50 [4] [µM] | EC50 [5] [µM] | EC50 [6] [µM] | Structure (SMILES) | Ratio EC50 (Homo sapiens [1]) | Ratio EC50 (Homo sapiens [7]) |
| --- | --- | --- | --- | --- | --- | --- | --- |
| 51.2 | 1.95 | 23.4 | 1.07 |  | N[C@@H](CCP(=O)(O)C(O)c1cc(F)c(O)c([N+](=O)[O-])c1)C(=O)O (some centres undefined) | 12 |  |
| > 100 |  |  | 2.9 | 0.98 | N[C@@H](CCP(=O)(O)C(O)c1ccc([N+](=O)[O-])c(C(F)(F)F)c1)C(=O)O (some centres undefined) |  | 2.4 |
|  | 28 | 26.2 |  |  | N[C@@H](CCP(=O)(O)C(O)c1ccncc1)C(=O)O (some centres undefined) | 1 |  |
|  |  |  |  | 5.2 | N[C@@H](CCP(=O)(O)C(O)c1ccc(C(F)(F)F)o1)C(=O)O (some centres undefined) |  | 3.1 |
|  |  |  |  | 21.2 | N[C@@H](CCP(=O)(O)C(O)c1cccc([N+](=O)[O-])c1O)C(=O)O (some centres undefined) |  | 0.92 |
|  |  |  |  | 219 | N#Cc1cccc(C(O)P(=O)(O)CC[C@H](N)C(=O)O)c1 (some centres undefined) |  | 5.3 |
|  |  |  |  | 4.2 | N[C@@H](CCP(=O)(O)C(O)c1cc([N+](=O)[O-])ccc1O)C(=O)O (some centres undefined) |  | 4.6 |
|  | 6.1 | 38 |  |  | CCCCCCCCNC(c1cccc([N+](=O)[O-])c1)P(=O)(O)CC[C@H](N)C(=O)O (some centres undefined) | 6.3 |  |
|  | 7.7 | 25 |  |  | N[C@@H](CCP(=O)(O)C(O)c1ccc(O)cc1)C(=O)O (some centres undefined) | 3.2 |  |
|  |  |  |  | 14 | CC(=O)c1ccc(C(O)P(=O)(O)CC[C@H](N)C(=O)O)cc1 (some centres undefined) |  | 1.8 |
| 39 | 2.42 | 34.3 | 0.76 |  | N[C@@H](CCP(=O)(O)[C@H](O)c1cc(F)c(O)c([N+](=O)[O-])c1)C(=O)O | 14 |  |
| 100 | 4.4 | 26 | 2.4 |  | COc1cc([C@H](O)P(=O)(O)CC[C@H](N)C(=O)O)cc([N+](=O)[O-])c1O |  |  |
|  | 15.8 | 40 |  |  | N[C@@H](CCP(=O)(O)C(O)c1ccc(O)c(C(=O)O)c1)C(=O)O (some centres undefined) | 2.5 |  |
| > 100 | 0.32 | 1.3 | 3.2 |  | N[C@@H](CCP(=O)(O)[C@@H](O)c1cccc([N+](=O)[O-])c1)C(=O)O |  |  |
| > 100 | 4.7 | 4.9 | 18 | 2.5 | N[C@@H](CCP(=O)(O)C(O)c1ccc(Cl)c([N+](=O)[O-])c1)C(=O)O (some centres undefined) | 1 | 1.2 |
| > 100 |  |  | 4.2 | 1.9 | N[C@@H](CCP(=O)(O)C(O)c1ccc([N+](=O)[O-])s1)C(=O)O (some centres undefined) |  | 3.9 |
|  |  |  |  | 1.8 | NC(c1csc([N+](=O)[O-])c1)P(=O)(O)CC[C@H](N)C(=O)O (some centres undefined) |  | 2.2 |
| > 100 | 2 | 2.5 | 4.5 |  | COc1ccc([C@@H](O)P(=O)(O)CC[C@H](N)C(=O)O)cc1[N+](=O)[O-] | 1.2 |  |
|  | > 100 |  |  | 511 | N[C@@H](CCP(=O)(O)Cc1cccc(C(=O)O)c1)C(=O)O |  | 2.4 |
|  | 33 | 17 |  |  | N[C@@H](CCP(=O)(O)C(O)c1ccc(O)nc1)C(=O)O (some centres undefined) | 0.5 |  |
| 11.6 | 8.8 | 8.4 |  | 8.4 | Nc1ccc(C(O)P(=O)(O)CC[C@H](N)C(=O)O)cc1 (some centres undefined) | 0.9 | 0.9 |
|  | 4.41 | 7.2 |  |  | N[C@@H](CCP(=O)(O)C(NCCc1ccccc1)c1cccc([N+](=O)[O-])c1)C(=O)O (some centres undefined) | 1.6 |  |
|  |  |  |  | 19.8 | N[C@@H](CCP(=O)(O)C(O)c1ccc([N+](=O)[O-])c(O)c1)C(=O)O (some centres undefined) |  | 8.7 |
| 63 | 0.72 | 18 | 1.1 |  | COc1cc([C@@H](O)P(=O)(O)CC[C@H](N)C(=O)O)cc([N+](=O)[O-])c1O |  |  |
|  | 6.5 | 61 | 23 |  | COc1ccc(C(O)P(=O)(O)CC[C@H](N)C(=O)O)cc1 (some centres undefined) | 9.3 |  |

| EC50 [2] [µM] | EC50 [3] [µM] | EC50 [4] [µM] | EC50 [5] [µM] | EC50 [6] [µM] | Structure (SMILES) | Ratio EC50 (Homo sapiens [1]) | Ratio EC50 (Homo sapiens [7]) |
| --- | --- | --- | --- | --- | --- | --- | --- |
|  | 42 | 81 |  |  | N[C@@H](CCP(=O)(O)C(O)c1ccnc(O)c1)C(=O)O (some centres undefined) | 1.9 |  |
|  |  |  |  | 9.2 | N[C@@H](CCP(=O)(O)C(O)c1coc(C(=O)O)c1)C(=O)O (some centres undefined) |  | 4.6 |
| > 100 | 59 | > 100 | > 100 |  | CS(=O)(=O)c1ccc(C(O)P(=O)(O)CC[C@H](N)C(=O)O)cc1 (some centres undefined) |  |  |
|  | 1.5 | 73 |  |  | N[C@@H](CCP(=O)(O)C(O)c1ccc(O)c([N+](=O)[O-])c1)C(=O)O (some centres undefined) | 48 | 18 |
|  | 3.4 | 6.9 |  |  | N[C@@H](CCP(=O)(O)C(O)c1c[nH]c2ncccc12)C(=O)O (some centres undefined) | 2 |  |
| > 100 | 1.7 | 2.2 | 3.9 |  | COc1ccc([C@H](O)P(=O)(O)CC[C@H](N)C(=O)O)cc1[N+](=O)[O-] | 1.3 |  |
|  |  |  |  |  | NC(c1cccc([N+](=O)[O-])c1)P(=O)(O)CC[C@H](N)C(=O)O (some centres undefined) |  | 4.1 |
| > 100 | 24 | 277 | > 100 |  | N[C@@H](CCP(=O)(O)Cc1ccc(O)c([N+](=O)[O-])c1)C(=O)O | 11 |  |
|  | 19 | 28 |  |  | COc1cc(CP(=O)(O)CC[C@H](N)C(=O)O)cc([N+](=O)[O-])c1O | 1.5 |  |
|  | 25.3 | 29.7 |  |  | N[C@@H](CCP(=O)(O)C(NCc1ccccc1)c1cccc([N+](=O)[O-])c1)C(=O)O (some centres undefined) | 1.2 |  |
| > 100 |  |  | 3.2 |  | N[C@@H](CCP(=O)(O)Cc1cccc([N+](=O)[O-])c1)C(=O)O | 2.5 | 5.4 |
| > 100 |  |  | > 100 | > 100 | N[C@@H](CCP(=O)(O)C(O)c1ccc(N2CCOCC2)c([N+](=O)[O-])c1)C(=O)O (some centres undefined) |  |  |
|  | 3.5 | 3.8 |  | 2.7 | COc1ccc(C(O)P(=O)(O)CC[C@H](N)C(=O)O)cc1[N+](=O)[O-] (some centres undefined) | 1 | 1.7 |
|  | 25 | 22.8 |  |  | CCCCCCNC(c1cccc([N+](=O)[O-])c1)P(=O)(O)CC[C@H](N)C(=O)O (some centres undefined) | 0.9 |  |
|  | 7.9 | 35.4 |  |  | N[C@@H](CCP(=O)(O)C(NCc1cccc2ccccc12)c1cccc([N+](=O)[O-])c1)C(=O)O (some centres undefined) | 4.3 |  |
| > 100 | 1 | 1.25 | 2.4 |  | N[C@@H](CCP(=O)(O)[C@H](O)c1cccc([N+](=O)[O-])c1)C(=O)O | 1.2 |  |
| 62 | 0.5 | 31.4 | 3.6 |  | N[C@@H](CCP(=O)(O)[C@H](O)c1ccc(O)c([N+](=O)[O-])c1)C(=O)O | 61 |  |
|  |  |  |  | 34 | N[C@@H](CCP(=O)(O)C(O)c1ccc(C(F)(F)F)cc1)C(=O)O (some centres undefined) |  | 2.3 |
|  |  |  |  |  | N[C@@H](CCP(=O)(O)C(O)c1ccc(OCC(=O)O)cc1)C(=O)O (some centres undefined) | 256 |  |
|  | 5.1 | 22 |  |  | CCOc1cc([C@@H](O)P(=O)(O)CC[C@H](N)C(=O)O)cc([N+](=O)[O-])c1O | 4.4 |  |
|  |  | 20 |  |  | CCOc1cc(C(O)P(=O)(O)CC[C@H](N)C(=O)O)cc([N+](=O)[O-])c1O (mixture of isomers) | 2.4 |  |
| 53.8 | 9.77 | 17.1 | 10.2 |  | N[C@@H](CCP(=O)(O)[C@@H](O)c1cc(F)c(O)c([N+](=O)[O-])c1)C(=O)O | 1.8 |  |
| 295 | 4.5 | 39.8 | 68.4 |  | N[C@@H](CCP(=O)(O)[C@@H](O)c1ccc(O)c([N+](=O)[O-])c1)C(=O)O | 8.5 |  |
|  |  |  |  |  | N[C@@H](CCP(=O)(O)C(O)c1cccc([N+](=O)[O-])c1)C(=O)O (mixture of isomers) | 2 | 2.8 |
|  | 6.4 | 6.5 |  |  | CCOc1cc([C@H](O)P(=O)(O)CC[C@H](N)C(=O)O)cc([N+](=O)[O-])c1O | 1 |  |

| Structure (SMILES) | EC50 [2] [µM] | EC50 [3] [µM] | EC50 [4] [µM] | EC50 [5] [µM] | EC50 [6] [µM] | Ratio EC50 (Homo sapiens [1]) | Ratio EC50 (Homo sapiens [7]) |
| --- | --- | --- | --- | --- | --- | --- | --- |
| N[C@@H](CCP(=O)(O)C(O)c1c([N+](=O)[O-])cccc1[N+](=O)[O-])C(=O)O (some centres undefined) |  |  |  |  | 2.9 |  | 1.7 |
| N[C@@H](CCP(=O)(O)C(O)c1cc([N+](=O)[O-])cc([N+](=O)[O-])c1O)C(=O)O (some centres undefined) |  |  |  |  | 4.5 |  | 1.9 |
| N[C@@H](CCP(=O)(O)C(O)c1ccc([N+](=O)[O-])cc1[N+](=O)[O-])C(=O)O (some centres undefined) |  |  |  |  | 4.6 |  | 3.1 |
| N[C@@H](CCP(=O)(O)C(O)c1cc([N+](=O)[O-])cc([N+](=O)[O-])c1)C(=O)O (some centres undefined) |  |  |  |  | 6.6 |  | 4.5 |
